The record followed here is ChEMBL document CHEMBL1687687, “Identification of a New Series of STAT3 Inhibitors by Virtual Screening” (ACS Med Chem Lett, 2010).

Holding throughout (type): cell-based
The target in assay [1] is T1, Signal transducer and activator of transcription 3 (Homo sapiens, UniProt P40763). Kind of assay: Inhibition of STAT3 transcriptional activity in human HeLa cells at 100 uM by luciferase reporter gene assay. An outline of the steps:
(§1)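 STAT3-dependent luciferase reporter gene assay in HeLa cells. Activity is reported as percent inhibition at a single 100 μM concentration, or as an IC50.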
On the technique in general: A reporter such as luciferase makes a cellular process visible.

Assay [2] has as its target T1, Signal transducer and activator of transcription 3. Kind of assay: Inhibition of STAT3 dimerization transfected in HEK293 cells at 50 uM after 24 hrs followed by 1 hr stimulation with 50 ng/ml IL-6 by FRET assay. An outline of the steps: (§2)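 Cell-based FRET dimerization read-out in HEK293 cells co-expressing STAT3-CFP and STAT3-YFP. Cells were pretreated with compound before IL-6 stimulation, and the FRET signal from the STAT3–STAT3 interaction was measured. Values are given as percent inhibition of the signal.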

Assay [3] has the same target. The assay is described as follows: Inhibition of STAT3 dimerization transfected in HEK293 cells at 100 uM after 24 hrs followed by 1 hr stimulation with 50 ng/ml IL-6 by FRET assay. Conditions: 10 uM, in the assay text read “at 10 uM” for “at 100 uM”. The method in brief: as §2
For assay [4] the target is unchanged. Kind of assay: Inhibition of STAT3 transcriptional activity in human HeLa cells by luciferase reporter gene assay. An outline of the steps:
as §1

As usually defined, the inhibition is the relative decrease from the control value, in per cent. What is called IC50 is the concentration that gives 50% inhibition. High values mean lower potency, low ones higher potency.

T1 sequence (P40763 whole entry): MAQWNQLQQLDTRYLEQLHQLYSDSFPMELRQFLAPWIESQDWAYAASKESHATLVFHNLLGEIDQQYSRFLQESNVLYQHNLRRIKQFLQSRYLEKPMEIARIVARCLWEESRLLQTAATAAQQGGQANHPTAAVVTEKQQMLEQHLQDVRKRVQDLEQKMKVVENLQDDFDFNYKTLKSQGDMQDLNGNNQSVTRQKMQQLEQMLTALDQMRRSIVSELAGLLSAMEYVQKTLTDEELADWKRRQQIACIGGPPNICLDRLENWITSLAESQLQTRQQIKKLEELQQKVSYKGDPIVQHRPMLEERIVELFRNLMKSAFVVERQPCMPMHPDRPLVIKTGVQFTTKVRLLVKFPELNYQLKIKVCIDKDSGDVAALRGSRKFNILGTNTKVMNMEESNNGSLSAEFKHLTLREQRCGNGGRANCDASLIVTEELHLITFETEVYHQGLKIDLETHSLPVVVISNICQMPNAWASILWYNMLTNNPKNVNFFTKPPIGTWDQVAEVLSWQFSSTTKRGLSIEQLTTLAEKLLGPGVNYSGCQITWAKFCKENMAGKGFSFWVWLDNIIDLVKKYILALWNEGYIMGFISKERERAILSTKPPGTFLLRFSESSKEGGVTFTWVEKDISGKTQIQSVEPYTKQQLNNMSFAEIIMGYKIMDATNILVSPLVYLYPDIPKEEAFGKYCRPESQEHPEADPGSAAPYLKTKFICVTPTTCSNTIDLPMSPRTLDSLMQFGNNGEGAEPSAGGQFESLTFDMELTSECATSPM

As to `O=C(Nc1nnc(-c2ccco2)o1)c1ccnc2ccccc12`, the inhibition in assay [1] was -5%; in assay [2] it was -4%; in assay [3] it was -2%.
Take `O=C(Nc1nnc(-c2ccco2)s1)c1cc(-c2ccccc2)nc2ccccc12`: the inhibition in assay [1] is 26%.
Take `O=C(Nc1nnc(Cc2ccccc2)o1)c1cc(-c2ccccc2)nc2ccccc12`: the inhibition in assay [1] worked out at 82%; in assay [2], 61%; in assay [3], 25%. The compound further displayed an IC50 in assay [4] of 75 µM.
For `O=C(Nc1nnc(-c2ccccc2)o1)c1cc(-c2ccccc2)nc2ccccc12` the same measures were 105%, 60%, 43% and 66 µM.
For `O=C(Nc1nnc(-c2ccccc2Cl)o1)c1cc(-c2ccccc2)nc2ccccc12`, the inhibition in assay [1] amounted to 5%.
Same read-out and setting: as for `O=C(Nc1nnc(-c2ccco2)o1)c1cc(N2CCCCC2)nc2ccccc12`, the figure is -7%.
The same measure, in the same setting: as for `CCOC(=O)c1nnc(NC(=O)c2cc(-c3ccccc3)nc3ccccc23)o1`, the figure is 38%.
Turning to `O=C(Nc1nnc(-c2ccoc2)o1)c1cc(-c2ccccc2)nc2ccccc12`, the inhibition came out at 103% in assay [1], 55% in assay [2] and 8% in assay [3]. The same compound showed an IC50 in assay [4] of 72 µM.
Take `O=C(Nc1nnc(-c2ccco2)o1)c1cc(-c2ccccn2)nc2ccccc12`: the inhibition in assay [1] turned out to be 5%.
For the compound `O=C(Nc1nnc(-c2ccco2)o1)c1cc(-c2cccs2)nc2ccccc12`, the inhibition in assay [1] stood at 91%; in assay [2] it was 56%; in assay [3], 18%. Moreover, the IC50 in assay [4] turned out to be 63 µM.
For the compound `O=C(Nc1nnc(-c2ccco2)o1)c1cc(-c2ccco2)nc2ccccc12`, the inhibition in assay [1] came out at 129%. Besides, the IC50 in assay [4] was 66 µM.
`Cc1nnc(NC(=O)c2cc(-c3ccccc3)nc3ccccc23)o1`: the inhibition in assay [1] is 14%.
As to `O=C(Nc1nnc(-c2ccco2)o1)c1cc(-c2cccc3ccccc23)nc2ccccc12`, the inhibition in assay [1] is 121%; in assay [2], 70%; in assay [3], 14%. Moreover, in assay [4], the IC50 is 55 µM.
On to `O=C(Nc1nnc(-c2ccco2)o1)c1cc(-c2cccnc2)nc2ccccc12`, for which the inhibition in assay [1] stood at 12%.
Turning to `O=C(Nc1nnc(-c2cccs2)o1)c1cc(-c2ccccc2)nc2ccccc12`, the inhibition in assay [1] was 86%; in assay [2] it was 56%; in assay [3], 36%. Besides, the half-maximal inhibitory concentration (IC50) in assay [4] amounted to 75 µM.
For `O=C(Nc1nnc(-c2ccc(Cl)cc2)o1)c1cc(-c2ccccc2)nc2ccccc12`, in assay [1], the inhibition was determined as 115%. This compound also registered an IC50 in assay [4] of 61 µM.
As to `CCc1nnc(NC(=O)c2cc(-c3ccccc3)nc3ccccc23)o1`, in assay [1], the inhibition turned out to be 33%.
On the same count and under the same terms, the value for `O=C(Nc1nnc(-c2ccco2)o1)c1cc(Cl)nc2ccccc12` was 43%.
